Results from different studies.
Each line is one published result; the experiments were not run side by side.
Target: Mitogen-activated protein kinase kinase kinase 9 (MAP3K9, Homo sapiens, UniProt P80192)

C=CC(=O)N1CCC[C@@H](n2nc(-c3ccc(Oc4ccccc4)cc3)c3c(N)ncnc32)C1
inhibition (enzyme activity; inhibitor; 1 µM): 4%

CN1CCN(C(=O)c2ccc(NC(=O)Nc3ccc(N(C)c4ccnc(Nc5ccc(CS(C)(=O)=O)cc5)n4)cc3)cc2)CC1
remaining binding (binding; 1 µM): 86%

CCCCC(=O)Nc1ccc(-c2ccc3ncn(CCC)c(=O)c3c2)cn1
remaining binding (binding; competition with immobilised ligand; 0.5 µM): 83%

COc1ccc2oc(-c3ccc4nc(N)oc4c3)c/c(=N\c3ccccc3NC(=O)CCN)c2c1
remaining binding (binding; 1 µM): 83%

CO[C@@H]1[C@H](N(C)C(=O)c2ccccc2)C[C@H]2O[C@]1(C)n1c3ccccc3c3c4c(c5c6ccccc6n2c5c31)C(=O)NC4
inhibition (enzyme activity; inhibitor; 1 µM): 90%

C#Cc1cnc(Nc2ccnc(CO)c2)nc1Nc1ccccc1S(C)(=O)=NC#N (stereo not drawn)
remaining signal (cell-free assay; 1 µM): 26%

C#Cc1cc(-c2cc(Nc3nc(N[C@@H](C)c4ccc(F)cn4)ncc3Cl)n[nH]2)ccc1C=O
inhibition (enzyme activity; inhibitor; 0.2 µM): 59.8%

Cc1ccc(NC(=O)c2ccnc(C(F)(F)F)c2)cc1-c1cc(OCCO)nc(N2CCOCC2)c1
remaining binding (binding; 1 µM): 100%

N#Cc1ccc(NC(=O)Nc2ccccc2)cc1
remaining binding (cell-free assay; competition with immobilised ligand; 25 µM): 100%
